In brackets after ≈: the same amount, converted by molar mass.
Assays:
[1] = molecular target: T1, Sterol 14-alpha demethylase cyp51A (Neosartorya fumigata (strain ATCC MYA-4609 / Af293 / CBS 101355 / FGSCA1100) (Aspergillus fumigatus), UniProt Q4WNT5); assay: Binding affinity to Aspergillus fumigatus AF293 sterol 14-alpha demethylase isoenzyme A expressed in Escherichia coli
T1 sequence (Q4WNT5 whole entry): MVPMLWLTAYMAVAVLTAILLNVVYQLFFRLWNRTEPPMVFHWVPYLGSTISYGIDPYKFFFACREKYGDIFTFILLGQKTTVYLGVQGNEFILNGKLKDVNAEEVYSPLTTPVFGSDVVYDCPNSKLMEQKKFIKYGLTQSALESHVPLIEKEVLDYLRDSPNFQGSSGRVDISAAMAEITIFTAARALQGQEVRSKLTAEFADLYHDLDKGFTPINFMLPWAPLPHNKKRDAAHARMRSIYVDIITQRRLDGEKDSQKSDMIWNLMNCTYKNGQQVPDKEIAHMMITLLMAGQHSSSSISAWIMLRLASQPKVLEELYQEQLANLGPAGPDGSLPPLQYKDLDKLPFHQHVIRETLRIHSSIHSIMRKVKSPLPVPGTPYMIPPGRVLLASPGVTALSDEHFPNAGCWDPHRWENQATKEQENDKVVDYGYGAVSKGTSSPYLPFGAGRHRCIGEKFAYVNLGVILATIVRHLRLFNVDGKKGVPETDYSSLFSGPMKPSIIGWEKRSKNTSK
Method in brief: (§1)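 His-tagged CYP51 (Af293 sequence, codon-optimised, E. coli-expressed), cholate-solubilised and Ni-NTA purified, at 1 μM in 0.1 M Tris-HCl pH 8.1 with 25% glycerol. Azole (0.05 mg/ml DMSO stock) titrated in split 4.5 mm cuvettes, with DMSO added to the reference. Difference spectra were read at 500–350 nm. Peak-to-trough change was plotted against concentration. Kd came from Morrison (tight binding), Michaelis-Menten or Hill fits.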

[2] = molecular target: T2, 14-alpha sterol demethylase (Neosartorya fumigata (Aspergillus fumigatus), UniProt Q96W81); assay: Binding affinity to Aspergillus fumigatus AF293 sterol 14-alpha demethylase isoenzyme B expressed in Escherichia coli assessed as tight binding affinity constant; method in brief: as §1
T2 sequence (Q96W81 whole entry): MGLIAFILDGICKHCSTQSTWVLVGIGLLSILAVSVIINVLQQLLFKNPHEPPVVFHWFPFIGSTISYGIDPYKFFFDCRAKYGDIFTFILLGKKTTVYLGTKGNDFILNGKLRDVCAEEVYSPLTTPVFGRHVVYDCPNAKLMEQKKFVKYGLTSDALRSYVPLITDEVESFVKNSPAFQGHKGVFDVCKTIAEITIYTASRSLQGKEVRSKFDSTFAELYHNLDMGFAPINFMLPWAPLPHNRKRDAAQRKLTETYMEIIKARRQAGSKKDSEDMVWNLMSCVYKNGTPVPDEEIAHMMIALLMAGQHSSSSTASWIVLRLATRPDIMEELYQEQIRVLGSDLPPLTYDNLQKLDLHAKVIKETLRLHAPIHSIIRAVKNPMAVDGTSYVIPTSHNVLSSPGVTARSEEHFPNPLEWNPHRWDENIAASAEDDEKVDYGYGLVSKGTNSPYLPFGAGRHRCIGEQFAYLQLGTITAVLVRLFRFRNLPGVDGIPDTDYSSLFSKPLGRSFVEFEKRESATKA

[3] = tested on: Aspergillus fumigatus; assay: Antimicrobial activity against Aspergillus fumigatus CEA10; type: functional
[4] = tested on: Aspergillus fumigatus; assay: Antimicrobial activity against Aspergillus fumigatus AF293; type: functional
[5] = tested on: Aspergillus fumigatus; assay: Antimicrobial activity against sterol 14-alpha demethylase isoenzyme B-deficient Aspergillus fumigatus CEA10; type: functional
[6] = molecular target: Lanosterol 14-alpha demethylase (Candida albicans (strain SC5314 / ATCC MYA-2876) (Yeast), UniProt P10613); assay: Binding affinity to Candida albicans CYP51
[7] = Binding affinity to Mycobacterium smegmatis CYP51; design: species or system Mycolicibacterium smegmatis
[8] = tested on: Aspergillus fumigatus; assay: Antimicrobial activity against sterol 14-alpha demethylase isoenzyme A-deficient Aspergillus fumigatus CEA10; type: functional
[9] = molecular target: T2, 14-alpha sterol demethylase; assay: Binding affinity to Aspergillus fumigatus AF293 sterol 14-alpha demethylase isoenzyme B expressed in Escherichia coli; method in brief: as §1
[10] = tested on: Aspergillus fumigatus; assay: Antimicrobial activity against sterol 14-alpha demethylase isoenzyme A-deficient Aspergillus fumigatus CM237; type: functional
[11] = tested on: Aspergillus fumigatus; assay: Antimicrobial activity against Aspergillus fumigatus CM237; type: functional

Lanosterol 14-alpha demethylase, sequence (P10613 whole entry): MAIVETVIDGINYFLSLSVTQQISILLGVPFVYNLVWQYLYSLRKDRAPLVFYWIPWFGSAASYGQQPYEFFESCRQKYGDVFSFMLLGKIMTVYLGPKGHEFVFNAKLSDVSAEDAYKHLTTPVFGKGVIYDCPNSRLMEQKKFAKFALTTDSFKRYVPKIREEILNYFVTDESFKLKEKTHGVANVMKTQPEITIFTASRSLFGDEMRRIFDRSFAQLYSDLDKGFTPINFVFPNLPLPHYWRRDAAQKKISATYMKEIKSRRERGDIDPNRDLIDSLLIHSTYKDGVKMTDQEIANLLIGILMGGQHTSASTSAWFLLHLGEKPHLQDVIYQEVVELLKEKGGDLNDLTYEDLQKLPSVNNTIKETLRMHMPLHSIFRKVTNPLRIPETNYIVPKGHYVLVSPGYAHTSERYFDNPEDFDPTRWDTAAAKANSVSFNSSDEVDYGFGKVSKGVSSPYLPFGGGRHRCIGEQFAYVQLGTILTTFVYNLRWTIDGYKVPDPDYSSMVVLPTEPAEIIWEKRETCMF

SMILES | Kd [1] [nM] | Kd [2] [nM] | MIC [4] [µM] | also measured
Clc1ccccc1C(c1ccccc1)(c1ccccc1)n1ccnc1 [CLOTRIMAZOLE] | 4790 | 103 |  | 
OC(Cn1cncn1)(Cn1cncn1)c1ccc(F)cc1F [FLUCONAZOLE] | 11900 |  |  | MIC ([3]; read-out: MIC): > 327 µg/mL; MIC ([4]; read-out: MIC): 105 µg/mL; MIC ([5]; read-out: MIC): > 327 µg/mL; Kd [6]: 45 nM; Kd [7]: 19000 nM; MIC ([8]; read-out: MIC): 20 µg/mL
CC[C@@H]([C@H](C)O)n1ncn(-c2ccc(N3CCN(c4ccc(OC[C@@H]5CO[C@@](Cn6cncn6)(c6ccc(F)cc6F)C5)cc4)CC3)cc2)c1=O [POSACONAZOLE] | 2690 | 73 | 0.72 | 
C[C@@H](c1ncncc1F)[C@](O)(Cn1cncn1)c1ccc(F)cc1F [VORICONAZOLE] | 3630 | 429 | 0.72 | Kd [9]: 423 nM; MIC [10]: 0.34 µM (≈ 0.119 µg/mL); MIC [11]: 1.49 µM (≈ 0.52 µg/mL)
CCC(C)n1ncn(-c2ccc(N3CCN(c4ccc(OCC5COC(Cn6cncn6)(c6ccc(Cl)cc6Cl)O5)cc4)CC3)cc2)c1=O (centres undefined) [ITRACONAZOLE] | 1010 | 31 | 0.71 | MIC [3]: 0.85 µM; MIC [5]: 0.85 µM; MIC [8]: 0.053 µM

Reference: ChEMBL document CHEMBL1671727, “Expression, purification, and characterization of Aspergillus fumigatus sterol 14-alpha demethylase (CYP51) isoenzymes A and B” (Antimicrob Agents Chemother, 2010)
